Published values of several laboratories.
Each line is one published result; the experiments were not run side by side.
Cell line: L02
Effect on: cell growth or viability

SMILES | method | time | IC50 [µM]
Cc1cc(Oc2ccc(NC(=O)c3sc(-c4ccccn4)nc3C)cc2)c2nncn2n1 | MTT | – | > 50
COCCCOc1ccnc(COc2ccc(NC(=O)Nc3ccc(Cl)cc3)cc2)c1C | MTT | 72 h | > 100
Oc1c(Br)cc(Br)c2cccnc12 | MTT | 48 h | > 100
COc1cc(C2Oc3cc([C@H]4Oc5cc(O)cc(O)c5C(=O)[C@@H]4O)ccc3OC2CO)ccc1O (stereo partly shown) | CCK-8 | 72 h | > 300
Cc1c(OCC(F)(F)F)ccnc1COc1ccc(NC(=O)Nc2ccc(Cl)c(C(F)(F)F)c2)cc1 | MTT | 72 h | > 100
COc1ccnc(-c2cc(OC)ccn2)c1 | MTT | 48 h | > 50
Cc1cc(Oc2ccc(NC(=O)c3sc(-c4ccncc4)nc3C)cc2)n2ncnc2n1 | MTT | – | > 50
COc1ccc(NC(=O)Nc2ccc(OCc3nccc(OC)c3OC)cc2)cc1 | MTT | 72 h | > 100
Oc1c(I)cc(I)c2cccnc12 | MTT | 48 h | 71
Cc1cc(Oc2ccc(NC(=O)c3cc(-c4cccs4)no3)cc2F)c2nncn2n1 | MTT | – | > 50
